Screens deposited in PubChem by Johns Hopkins Ion Channel Center.
A selection: hits, their analogues and other compounds. The true share with any hit is near 3.8%.
hERG rescue = hERG (human) protection from proarrhythmic block; 0.51% of 310,000 active; Q12809; activation (rescue from dofetilide block), less the hit threshold, % at 10 µM; AID 1511; CHO-hERG, FluxOR thallium flux, dofetilide IC70 present;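 active means activation above the mean of controls blocked by dofetilide plus 5 SD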;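 further: thallium influx through hERG after potassium depolarization seen as dye fluorescence rise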
KCNQ1 pot = human KCNQ1 channel potentiation or activation; P51787; CHO-K1 KCNQ1, thallium flux FluxOR fluorescence; hits give high values; B-score at 10 µM; 0.35% of 310,000 active; AID 2648;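 active means fluorescence ratio B-score, a plate-corrected score, at least three library SD, with initial intensity B-score within 5 SD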
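assay system = KCNQ1-transfected CHO-K1 cells | medium = assay buffer with matched DMSO | probe or stimulus = depolarizing K+/Tl+ stimulus, K2SO4 and Tl2SO4 each 12.5 mM in 5x stock | dosing = single dose | incubation = dye 90 min, compound 20 min, room temperature | detection = kinetic FluxOR fluorescence, 10 s baseline plus 110 s post-stimulus | evaluation = ratio B score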
KCNK3 block = human KCNK3 channel inhibition, primary screen; O14649; CHO-KCNK3 thallium flux, FluxOR fluorescence; hits give low values; B-score at 10 µM; 0.84% of 340,000 active;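 active means B-score under library mean minus 4 SD, starting fluorescence ratio at most library mean plus 5 SD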;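 further: more negative B-score means stronger inhibition of thallium flux through KCNK3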
KCNK9 inh = blocks the human KCNK9 two-pore domain potassium channel; Q9NPC2; HEK293 KCNK9, FluxOR thallium flux fluorescence; hits give low values; B-score at 10 µM; 1.2% of 310,000 active;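 active means ratio B-score over 3 SD below the library mean, with starting fluorescence within 5 SD of its mean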;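 further: negative B-score means less thallium flux so channel inhibition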
Target sequence (Q9NPC2 whole entry, looked up, the tested form may be a part): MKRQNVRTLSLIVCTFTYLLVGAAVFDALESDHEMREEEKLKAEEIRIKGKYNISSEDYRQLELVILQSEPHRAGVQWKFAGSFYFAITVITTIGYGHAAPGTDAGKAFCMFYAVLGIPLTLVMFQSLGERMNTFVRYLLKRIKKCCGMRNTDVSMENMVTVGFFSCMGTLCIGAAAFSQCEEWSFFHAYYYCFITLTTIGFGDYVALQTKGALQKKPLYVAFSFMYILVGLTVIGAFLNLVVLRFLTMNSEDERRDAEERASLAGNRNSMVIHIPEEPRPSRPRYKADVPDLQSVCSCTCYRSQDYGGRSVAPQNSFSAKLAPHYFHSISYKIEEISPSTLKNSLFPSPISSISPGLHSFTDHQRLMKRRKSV
KCNQ1 block = inhibitors of human KCNQ1 potassium channel; P51787; CHO-K1 KCNQ1, FluxOR thallium flux fluorescence; hits give high values; B-score at 10 µM; 1.3% of 310,000 active;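 active means compounds whose thallium flux B-score, printed positive for inhibition, exceeds three library SD while starting fluorescence stays within three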;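 further: channel opened by potassium depolarization with thallium stimulus after 20 min compound exposure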
Kir21 block = blocks the mouse Kir2.1 inward-rectifier potassium channel; B-score at 10 µM; 0.85% of 310,000 active; HEK293-Kir2.1, FluxOR thallium flux fluorescence; hits give low values;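 active means fluorescence ratio B-score at or below minus 3 SD of library scores, with starting-brightness B-score within 2 SD, cut at about -4.2 in these data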;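 further: channel flux triggered by added potassium and thallium sulfate stimulus; B-score of peak minus minimum fluorescence over baseline after thallium stimulus; more negative B-score means stronger Kir2.1 block with less thallium influx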
KCNK9 inh conf = human KCNK9 inhibitor confirmation | HEK293 KCNK9 cells, FluxOR thallium flux fluorescence | shares compounds with KCNK9 inh | 43% of 4,900 active | inhibition, % at 10 µM;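 active means thallium signal inhibited by more than 5 SD of the compound-free buffer control wells, on both duplicate plates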
Kir2-1 spec = tests whether KCNK9 modulators also affect mouse Kir2.1; shares compounds with KCNK9 inh; Kir2.1 cells, FluxOR thallium flux fluorescence; inhibition, % at 10 µM; 4% of 4,900 active;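 active means thallium signal drop more than 5 SD beyond the mean of the no-compound control wells, seen in both duplicate plates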;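 further: signal is fluorescence rise after thallium addition divided by baseline fluorescence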
KCNK9 uninduced = second check of KCNK9 modulator effects in non-induced HEK293 cells. shares compounds with KCNK9 inh. FluxOR thallium flux. inhibition, % at 10 µM. 40% of 4,900 active. AID 492997;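 active means thallium signal drop beyond 5 SD of the untreated control mean, on both duplicate plates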
Large screens that a line does not name were inactive (follow-up assays come after a bar, where shown).

c1ccc(Nc2scc(-c3ccccc3)[n+]2Cc2ccco2)cc1	none
CC(C)Oc1ccc(S(=O)(=O)N2CCOCC2)cc1NC(=O)c1ccc(N2CCCC2=O)cc1	none
C=CCOc1ccc(/C=C2\SC(=S)N(NS(=O)(=O)c3ccccc3)C2=O)cc1	KCNQ1 pot 15 | KCNK9 inh conf inactive | Kir2-1 spec inactive | KCNK9 uninduced inactive
CCOc1ccccc1NC(=O)CCNS(=O)(=O)c1cccc2nonc12	none
CCN(CCCNC(=O)CCn1c(=S)[nH]c2cc3c(cc2c1=O)OCO3)c1cccc(C)c1	none
COc1ccc(S(=O)(=O)Nc2noc3ccccc23)cc1	none
CC1(C)CC(=O)c2c(O)cc(OCc3ccc(Br)cc3)cc2O1	KCNK9 inh -8.4 | KCNK9 inh conf 73% | Kir2-1 spec inactive | KCNK9 uninduced 42%
Cc1ccc(C)c(CN2C(=O)C3(OCCCO3)c3ccccc32)c1	none
COC(=O)c1ccn(CC(=O)NC2CCCCC2)n1	none
O=C(Cc1ccccc1F)Nc1cccc(S(=O)(=O)N2CCOCC2)c1	none (no result: hERG rescue, KCNQ1 pot, KCNK9 inh, KCNQ1 block, Kir21 block)
COc1cc(NC(=O)Cn2cnc3c(NCc4ccccc4)ncnc32)cc(OC)c1OC	none (no result: hERG rescue, KCNQ1 pot, KCNK9 inh, KCNQ1 block, Kir21 block)
COc1ccccc1/C=C/C=N/N1CCN(Cc2ccc(Cl)cc2)CC1	none | KCNK9 inh conf inactive | Kir2-1 spec inactive | KCNK9 uninduced inactive
O=C(CSc1nc(CCC2CCCC2)nc2ccccc12)NCc1ccc2c(c1)OCO2	KCNK9 inh -13 | KCNK9 inh conf 47% | Kir2-1 spec inactive | KCNK9 uninduced inactive
CCCc1ncc(C(O)c2ccccc2OC)n1C (stereo not drawn)	none
O=c1c2ccccc2nc(SCc2cccc(F)c2)n1Cc1ccco1	KCNK9 inh -16 | KCNK9 inh conf 55% | Kir2-1 spec inactive | KCNK9 uninduced 54%
Cc1ccc(-c2nc(C#N)c(N3CCCCC3)o2)cc1	none
C=CCN(c1ccc(C(=O)Nc2ccc(NC(C)=O)cc2)cc1)S(C)(=O)=O	none
O=c1[nH]nnc2cc(Cl)ccc12	none (no result: hERG rescue, KCNQ1 pot, KCNK9 inh, KCNQ1 block, Kir21 block)
CC(NC(=O)C1CC1)C(c1cccs1)N1CCOCC1 (stereo not drawn)	none
Cc1ccc(C(C)C)c(OCC(=O)NC2CCN(C)CC2)c1	none
COc1cccc(NC(=S)N/N=C2/CCCCc3ccccc32)c1	KCNQ1 pot 15 | KCNK9 inh conf inactive | Kir2-1 spec inactive | KCNK9 uninduced inactive
Fc1ccccc1CSc1nncn1NC/C=C/c1ccccc1	none
CCCCN(C(=O)c1cccc2c(=O)c(C)c(-c3ccccc3)oc12)c1ccccc1	KCNK9 inh -10 | KCNK9 inh conf 40% | Kir2-1 spec inactive | KCNK9 uninduced 34%
CC(C)(C)c1ccc(SCCc2cccnc2)cc1	none | KCNK9 inh conf inactive | Kir2-1 spec inactive | KCNK9 uninduced inactive
COc1ccc(CCN(Cc2nc3ccccc3c(=O)[nH]2)C(=O)c2ccco2)cc1	none
COc1ccc(N2CCCn3c2nc2c3c(=O)n(Cc3ccc(C)cc3)c(=O)n2C)c(OC)c1	none | KCNK9 inh conf inactive | Kir2-1 spec inactive | KCNK9 uninduced inactive
CC(C)S(=O)(=O)C1=NSC2=NC(=O)/C(=C\c3ccc(-c4cccc(C(=O)O)c4)o3)C(=N)N21	none (no result: hERG rescue, KCNQ1 pot, KCNK9 inh, KCNQ1 block, Kir21 block)
CC(C)(O)CC[C@H](OC(=O)c1ccccc1)[C@](C)(O)[C@H]1CC[C@@]2(O)C3=CC(=O)[C@@H]4C[C@@H](O)[C@H](O)C[C@]4(C)C3CC[C@]12C (stereo partly drawn)	none
CCCNC(=O)C(Cc1ccccc1)NC(=O)c1ccc(C(F)(F)F)cc1 (stereo not drawn)	none (no result: hERG rescue, KCNQ1 pot, KCNK9 inh, KCNQ1 block, Kir21 block)
Cc1ccc(CSCC(=O)NCCc2ccccc2)cc1	none | KCNK9 inh conf inactive | Kir2-1 spec inactive | KCNK9 uninduced inactive
COc1ccc(OC)c(C(=O)NC(CC(N)=O)c2ccc(N3CCC(Cc4ccccc4)CC3)c([N+](=O)[O-])c2)c1 (stereo not drawn)	KCNK9 inh -11 | KCNK9 inh conf 55% | Kir2-1 spec inactive | KCNK9 uninduced inactive
COc1cc(Cl)c(C)cc1NC(=O)CSc1cc(Cl)ccc1Cl	KCNK9 inh -9.8 | KCNK9 inh conf 56% | Kir2-1 spec inactive | KCNK9 uninduced 44%
CCN(c1cccc(C)c1)S(=O)(=O)c1ccc2c(c1)NC(=O)CCS2	none
CC(=O)NN1C(=O)/C(=C/c2ccc(Br)o2)SC1=S	none
COc1cc(-c2nc3cc(C)ccn3c2NC2CCCCC2)ccc1-c1ccc(C(C)=O)cc1	KCNK9 inh -9.3 | KCNK9 inh conf 48% | Kir2-1 spec inactive | KCNK9 uninduced inactive
COc1ccccc1Nc1nc(-c2cccc(N3C(=O)c4ccccc4C3=O)c2)cs1	none | KCNK9 inh conf inactive | Kir2-1 spec inactive | KCNK9 uninduced inactive
Cc1cc(SCC(=O)N2CCN(C(=O)c3ccco3)CC2)c(C)cc1Br	none (no result: hERG rescue, KCNQ1 pot, KCNK9 inh, KCNQ1 block, Kir21 block)
NC(=O)c1ccsc1NC(=O)c1ccc([N+](=O)[O-])o1	none (no result: hERG rescue, KCNQ1 pot, KCNK9 inh, KCNQ1 block, Kir21 block)
O=C(CN1CCN(c2ccccc2)CC1)N1N=CCC1c1ccccc1 (stereo not drawn)	none
COc1ccc(N2C(=O)CSC2c2ccc([N+](=O)[O-])cc2)cc1 (stereo not drawn)	none
Cc1ccc(CSCc2ccc(C(=O)NC3CC3)o2)cc1	none
CC(C)(C)c1ccc(NC(=S)NCc2cccs2)cc1	none
CCCC(=O)NC(=S)Nc1ccc(S(=O)(=O)N2CCc3ccccc32)cc1	none
